Measurements reported in paper PMC3781598 (Pharmaceutical research, 2013).
Values after ≈ are worked out from the molar mass of the structure shown.

What was measured:
CYP3A4 = CYP3A4 (Homo sapiens, UniProt P08684); assay: Metabolic stability phenotyping with recombinantly expressed CYPs; assay type: in vitro ADME; details: recombinant CYP3A4, pH 7.4
In short: (§1)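 Each recombinant human CYP at 100 pmol/ml with 1 μM test compound in potassium phosphate pH 7.4, 3.33 mM MgCl2. Prewarmed 10 min at 37 °C, then started with NADPH regenerating system; no-NADPH buffer controls. Aliquots at 0–45 min quenched in methanol with buspirone internal standard. MS peak-area ratios gave ln(ratio)-vs-time slope, converted to T1/2. Duplicates.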

[1] = Aqueous solubility, shake-flask incubation method; assay type: physicochemical; details: phosphate-buffered saline, pH 7.4, aqueous buffer, thermodynamic from solid
In short: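 Shake-flask equilibration of test compound in phosphate-buffered saline, pH 7.4, for 24 h at room temperature.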

CYP2C19 = CYP2C19 (Homo sapiens, UniProt P33261); assay: Metabolic stability phenotyping with recombinantly expressed CYPs; assay type: in vitro ADME; details: recombinant CYP2C19, pH 7.4
Sequence of CYP2C19 (P33261 whole entry): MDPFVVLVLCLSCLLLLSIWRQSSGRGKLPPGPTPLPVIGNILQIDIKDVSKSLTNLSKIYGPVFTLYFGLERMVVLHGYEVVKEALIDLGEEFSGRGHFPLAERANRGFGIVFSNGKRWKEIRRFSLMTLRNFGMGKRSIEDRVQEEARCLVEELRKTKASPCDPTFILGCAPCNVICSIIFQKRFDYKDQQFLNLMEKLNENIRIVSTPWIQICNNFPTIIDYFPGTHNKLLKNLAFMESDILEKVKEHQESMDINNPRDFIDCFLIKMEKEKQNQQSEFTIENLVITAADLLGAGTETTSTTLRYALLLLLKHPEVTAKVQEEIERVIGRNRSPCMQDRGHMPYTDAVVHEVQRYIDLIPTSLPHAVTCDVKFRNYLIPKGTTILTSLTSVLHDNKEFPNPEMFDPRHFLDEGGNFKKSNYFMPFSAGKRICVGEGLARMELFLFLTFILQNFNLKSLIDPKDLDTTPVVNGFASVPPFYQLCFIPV
In short: as §1

CYP1A2 = target: T1, CYP1A2 (Homo sapiens, UniProt P05177); assay: as above; assay type: in vitro ADME; details: for half-life at 1 μM: human, recombinant CYP1A2, pH 7.4
T1 sequence (P05177 2-516 limits assumed): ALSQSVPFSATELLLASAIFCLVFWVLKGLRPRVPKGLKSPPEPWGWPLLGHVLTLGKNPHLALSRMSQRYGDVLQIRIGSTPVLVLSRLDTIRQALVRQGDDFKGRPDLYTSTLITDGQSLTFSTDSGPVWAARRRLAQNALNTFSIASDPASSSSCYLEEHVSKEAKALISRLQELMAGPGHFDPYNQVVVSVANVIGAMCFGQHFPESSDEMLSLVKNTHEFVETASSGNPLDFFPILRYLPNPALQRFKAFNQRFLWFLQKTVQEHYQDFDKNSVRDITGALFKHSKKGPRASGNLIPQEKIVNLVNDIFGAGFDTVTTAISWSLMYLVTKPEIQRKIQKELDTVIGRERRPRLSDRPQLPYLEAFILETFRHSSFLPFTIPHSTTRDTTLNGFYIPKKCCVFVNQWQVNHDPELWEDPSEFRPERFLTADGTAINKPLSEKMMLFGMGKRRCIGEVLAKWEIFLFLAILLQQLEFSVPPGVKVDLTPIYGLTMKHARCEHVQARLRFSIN
In short: as §1

[2] = Metabolic stability in liver microsomes; assay type: in vitro ADME, male B6C2F1 mouse; details: for half-life at 1 μM / microsomal CLint at 1 μM: male, B6C2F1, mouse, liver microsomes, pH 7.4; for Percent Loss of Substrate: mouse liver microsomes, 1 μM, 20-minute incubation
In short: (§2)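 Pooled liver or lung microsomes (male B6C2F1 mouse, male Sprague-Dawley rat, human) at 1.0 mg protein/ml in 50 mM potassium phosphate pH 7.4, 3 mM MgCl2, 1 mM EDTA. […] Stopped at 0, 5, 10, 20 min with acetonitrile containing antipyrene, then LC/MS/MS. Single-exponential kel gave T1/2. CLint = kel × incubation volume/mg protein.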

human CYP2A13 = target: T2, human CYP2A13 (Homo sapiens, UniProt Q16696); assay: Spectral ligand binding assay; details: for Spectral shift type 2A13: UV/Vis difference spectra
T2 sequence (Q16696 25-494): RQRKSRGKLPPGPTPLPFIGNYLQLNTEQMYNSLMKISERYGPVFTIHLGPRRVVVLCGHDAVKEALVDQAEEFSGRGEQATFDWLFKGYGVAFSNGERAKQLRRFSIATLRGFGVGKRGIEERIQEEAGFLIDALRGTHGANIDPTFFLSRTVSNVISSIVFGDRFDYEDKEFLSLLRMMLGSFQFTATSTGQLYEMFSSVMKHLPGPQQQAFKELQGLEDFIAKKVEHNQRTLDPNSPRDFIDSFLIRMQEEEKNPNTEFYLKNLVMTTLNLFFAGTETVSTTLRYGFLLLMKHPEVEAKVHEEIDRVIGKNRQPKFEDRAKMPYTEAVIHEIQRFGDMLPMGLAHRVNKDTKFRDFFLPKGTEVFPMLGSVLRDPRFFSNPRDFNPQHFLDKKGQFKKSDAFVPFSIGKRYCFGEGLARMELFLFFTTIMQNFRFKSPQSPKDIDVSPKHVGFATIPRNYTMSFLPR

hERG = hERG (Homo sapiens, UniProt Q12809); assay: hERG patch clamp assay; assay type: cell-based; details: for inhibition at 10 µM: human
Sequence of hERG (Q12809 whole entry): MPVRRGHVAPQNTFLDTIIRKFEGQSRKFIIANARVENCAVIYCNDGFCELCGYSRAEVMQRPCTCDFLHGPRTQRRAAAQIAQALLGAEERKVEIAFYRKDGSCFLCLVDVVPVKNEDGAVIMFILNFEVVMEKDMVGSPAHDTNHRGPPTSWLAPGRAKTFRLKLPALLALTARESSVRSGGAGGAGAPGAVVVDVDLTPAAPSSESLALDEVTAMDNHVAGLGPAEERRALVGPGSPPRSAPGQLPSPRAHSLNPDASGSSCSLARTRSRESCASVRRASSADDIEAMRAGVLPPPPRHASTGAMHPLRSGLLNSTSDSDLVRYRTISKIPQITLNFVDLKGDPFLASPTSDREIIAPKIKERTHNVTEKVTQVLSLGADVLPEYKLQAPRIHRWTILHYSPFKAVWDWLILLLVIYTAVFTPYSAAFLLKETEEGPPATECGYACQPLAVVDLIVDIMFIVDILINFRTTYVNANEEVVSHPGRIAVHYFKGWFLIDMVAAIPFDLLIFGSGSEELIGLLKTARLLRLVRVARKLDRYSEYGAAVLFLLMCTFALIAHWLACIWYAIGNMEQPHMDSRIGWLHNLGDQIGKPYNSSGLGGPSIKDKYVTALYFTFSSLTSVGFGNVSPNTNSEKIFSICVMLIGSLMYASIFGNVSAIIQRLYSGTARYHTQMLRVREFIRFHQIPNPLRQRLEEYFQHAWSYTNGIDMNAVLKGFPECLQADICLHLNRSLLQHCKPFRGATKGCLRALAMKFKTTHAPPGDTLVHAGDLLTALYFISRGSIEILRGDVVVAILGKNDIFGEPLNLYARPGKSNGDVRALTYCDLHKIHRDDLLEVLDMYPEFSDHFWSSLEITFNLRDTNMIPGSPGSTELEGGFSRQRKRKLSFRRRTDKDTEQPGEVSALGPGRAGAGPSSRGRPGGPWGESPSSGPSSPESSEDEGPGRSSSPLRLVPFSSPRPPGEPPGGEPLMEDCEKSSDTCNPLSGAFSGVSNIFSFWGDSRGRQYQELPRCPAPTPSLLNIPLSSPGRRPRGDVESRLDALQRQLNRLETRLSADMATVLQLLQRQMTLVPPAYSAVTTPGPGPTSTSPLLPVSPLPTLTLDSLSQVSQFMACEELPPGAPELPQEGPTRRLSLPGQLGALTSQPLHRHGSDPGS
In short: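 hERG inhibition by patch clamp, measured as block of the tail current. Highest test concentration was 10 μM.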

[3] = Metabolic stability in lung microsomes; assay type: in vitro ADME, male Sprague-Dawley rat; details: for half-life at 1 μM / microsomal CLint at 1 μM: male, Sprague-Dawley, rat, lung microsomes, pH 7.4; for Percent Loss of Substrate: rat lung microsomes, 1 μM, 20-minute incubation
In short: as §2

CYP2C9 = CYP2C9 (Homo sapiens, UniProt P11712); assay: Metabolic stability phenotyping with recombinantly expressed CYPs; assay type: in vitro ADME; details: recombinant CYP2C9, pH 7.4
Sequence of CYP2C9 (P11712 whole entry): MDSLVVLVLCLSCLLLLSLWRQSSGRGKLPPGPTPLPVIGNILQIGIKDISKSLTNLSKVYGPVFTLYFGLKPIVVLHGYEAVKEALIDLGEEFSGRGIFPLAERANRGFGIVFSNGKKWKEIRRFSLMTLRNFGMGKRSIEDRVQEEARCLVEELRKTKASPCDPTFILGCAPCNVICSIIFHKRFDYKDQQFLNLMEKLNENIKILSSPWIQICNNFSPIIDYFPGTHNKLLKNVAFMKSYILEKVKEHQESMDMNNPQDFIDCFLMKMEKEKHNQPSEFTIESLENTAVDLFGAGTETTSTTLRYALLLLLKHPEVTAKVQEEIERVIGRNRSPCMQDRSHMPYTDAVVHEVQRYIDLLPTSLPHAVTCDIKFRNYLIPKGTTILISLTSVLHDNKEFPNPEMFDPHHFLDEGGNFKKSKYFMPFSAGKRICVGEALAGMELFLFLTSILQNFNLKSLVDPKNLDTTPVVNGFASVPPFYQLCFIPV
In short: as §1

CYP2C8 = target: T3, CYP2C8 (Homo sapiens, UniProt P10632); assay: as above; assay type: in vitro ADME; details: recombinant CYP2C8, pH 7.4
T3 sequence (P10632 1-490): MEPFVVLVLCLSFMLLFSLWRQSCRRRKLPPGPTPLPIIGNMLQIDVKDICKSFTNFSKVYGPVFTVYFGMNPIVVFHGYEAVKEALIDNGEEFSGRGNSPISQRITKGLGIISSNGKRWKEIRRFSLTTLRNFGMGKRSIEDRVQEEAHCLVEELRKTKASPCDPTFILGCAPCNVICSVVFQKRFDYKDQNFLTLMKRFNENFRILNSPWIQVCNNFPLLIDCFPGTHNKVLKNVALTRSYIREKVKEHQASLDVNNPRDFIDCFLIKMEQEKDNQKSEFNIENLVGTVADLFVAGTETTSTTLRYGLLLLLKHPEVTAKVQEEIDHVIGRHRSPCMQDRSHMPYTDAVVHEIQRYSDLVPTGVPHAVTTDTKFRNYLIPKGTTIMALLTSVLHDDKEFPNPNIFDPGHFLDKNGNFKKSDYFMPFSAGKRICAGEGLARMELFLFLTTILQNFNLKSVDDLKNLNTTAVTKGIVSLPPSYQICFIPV
In short: as §1

[4] = Metabolic stability in liver microsomes; assay type: in vitro ADME, male Sprague-Dawley rat; details: for half-life at 1 μM / microsomal CLint at 1 μM: male, Sprague-Dawley, rat, liver microsomes, pH 7.4; for Percent Loss of Substrate: rat liver microsomes, 1 μM, 20-minute incubation
In short: as §2

[5] = Metabolic stability in lung microsomes; assay type: in vitro ADME, male B6C2F1 mouse; details: for half-life at 1 μM / microsomal CLint at 1 μM: male, B6C2F1, mouse, lung microsomes, pH 7.4; for Percent Loss of Substrate: mouse lung microsomes, 1 μM, 20-minute incubation
In short: as §2

[6] = Kd 2A13, spectral titration, ≥ = minimal Kd value

Sequence of CYP3A4 (P08684 2-503 limits assumed): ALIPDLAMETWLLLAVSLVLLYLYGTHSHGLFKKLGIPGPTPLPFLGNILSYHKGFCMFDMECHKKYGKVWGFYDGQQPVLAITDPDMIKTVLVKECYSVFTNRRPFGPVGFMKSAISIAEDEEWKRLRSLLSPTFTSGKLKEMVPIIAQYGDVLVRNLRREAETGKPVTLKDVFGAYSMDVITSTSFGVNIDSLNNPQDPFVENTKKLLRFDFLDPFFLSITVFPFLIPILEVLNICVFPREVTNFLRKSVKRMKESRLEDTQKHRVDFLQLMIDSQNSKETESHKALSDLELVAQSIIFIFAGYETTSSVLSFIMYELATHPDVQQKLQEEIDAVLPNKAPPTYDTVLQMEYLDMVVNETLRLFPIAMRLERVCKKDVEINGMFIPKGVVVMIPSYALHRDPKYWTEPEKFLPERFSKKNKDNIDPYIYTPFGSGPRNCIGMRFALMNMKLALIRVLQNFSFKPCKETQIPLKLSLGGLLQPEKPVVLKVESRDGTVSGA

Compound	half-life at 1 μM (CYP3A4)	solubility at 24 h [1]	half-life at 1 μM (CYP2C19)	half-life at 1 μM (CYP1A2)	half-life at 1 μM [2]	microsomal CLint at 1 μM [2]	Percent Loss of Substrate [2]	Kd (human CYP2A13; [6])	Spectral shift type 2A13 (human CYP2A13)	IC50 (hERG)	inhibition at 10 µM (hERG)	half-life at 1 μM [3]	microsomal CLint at 1 μM [3]	Percent Loss of Substrate [3]	half-life at 1 μM (CYP2C9)	half-life at 1 μM (CYP2C8)	half-life at 1 μM [4]	microsomal CLint at 1 μM [4]	Percent Loss of Substrate [4]	half-life at 1 μM [5]	also measured
Clc1ccccc1CN1CCOCC1 [Compound 3, 4-(2-chlorobenzyl)morpholine]	33 min	180 µM (≈ 38.1 µg/mL)	13 min	2320 min	1 min	687 µL/min/mg	100/100%	5.9 ± 3.4 µM	I	> 10 µM	13.9%	2.4 min	283 µL/min/mg	99.8%	476 min	62 min	4.7 min	149 µL/min/mg	96.7%	1.6 min	Average T1/2 CYP1A2 (CYP1A2; recombinant enzyme 100 pmol/ml, 1 μM compound): essentially no loss; microsomal CLint at 1 μM [5]: 433 µL/min/mg; Percent Loss of Substrate [5]: 99.9%
Fc1cccc(Cl)c1CN1CCOCC1 [Compound 7, 4-(2-chloro-6-fluorobenzyl)morpholine]	25 min	184 µM (≈ 42.3 µg/mL)	18 min	1210 min	0.8 min	916 µL/min/mg	100/100%	5.2 µM	I	> 10 µM	24.8%	1.5 min	478 µL/min/mg	100%	230 min	51 min	4 min	173 µL/min/mg	97.3%	1.3 min	Kd (human CYP2A13; Kd CYP2A13, follow-up titration of HTS hit, Figure 1D): ~2 µM; microsomal CLint at 1 μM [5]: 551 µL/min/mg; Percent Loss of Substrate [5]: 100%
